Source: PubChem BioAssay
SENP8 block-1: SENP8 protease inhibition; Q96LD8; purified SENP8, Z-RLRGG-aminoluciferin cleavage, luminescence; inhibition, % at 10 µM; hit rate 1.2% among 330,000; AID 2540; in the data active means inhibition above about 50%
Apaf1 inhib: blocks human Apaf-1 apoptosome activity | O14727 | inhibition, % at 20 µM | hit rate 0.71% among 330,000 | reconstituted apoptosome caspase-3 activity, DEVD-Rh110 fluorescence; active means inhibition of at least 40% at 20 µM;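 further: plate controls were DMSO wells for no effect and DEVD-CHO caspase inhibitor wells for full effect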
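Material: cell-free apoptosome with Apaf-1, procaspase-3 and caspase-9; Buffer or medium: Hepes pH 7.5 with detergent and BSA; Reagent: cytochrome c trigger plus (Z-DEVD)2-Rh110 caspase-3 substrate; Times: compound with Apaf-1, dATP, procaspase-3 30 min, then 50 min reaction, room temperature; Technique: Rh110 fluorescence intensity.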
SENP6 block: blocks the human protease SENP6. Recombinant SENP6 catalytic domain, aminoluciferin luminescence. inhibition, % at 10 µM. hit rate 1.8% among 330,000;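 active means inhibition above about 50% at the single tested dose, limit read from the data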;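 further: plate controls were DMSO wells with enzyme for no effect and DMSO wells lacking enzyme for full effect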
UBC13 polyUb: human UBC13 polyubiquitination inhibition | P61088 | UBC13 polyubiquitin chain formation, TR-FRET | inhibition, % at 20 µM | hit rate 0.47% among 330,000 | AID 485273; in the data active means inhibition above about 45%, passing the limit was not always enough
Target sequence (P61088 whole entry, looked up): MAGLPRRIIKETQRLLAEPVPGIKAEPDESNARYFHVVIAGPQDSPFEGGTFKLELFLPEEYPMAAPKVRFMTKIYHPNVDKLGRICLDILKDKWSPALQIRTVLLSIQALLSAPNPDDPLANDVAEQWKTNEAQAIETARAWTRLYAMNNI
SENP8 block-2: inhibitors of human SENP8 protease | recombinant SENP8, Nedd8 substrate fluorescence | Q96LD8 | AID 602440 | hit rate 0.64% among 360,000 | inhibition, % at 20 µM; in the data active means inhibition mostly above about 40%, no sharp cut-off; inactive means mostly below about 27%
SENP7 block: blocks the human protease SENP7; Q9BQF6; recombinant SENP7, Z-RLRGG-aminoluciferin luminescence, 40 min; inhibition, % at 5 µM; hit rate 1.5% among 330,000; AID 434973;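 active means inhibition above about 50% at the single test dose, limit read from the data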;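 further: plate controls were DMSO with enzyme for no effect and no enzyme buffer wells for full effect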
Target sequence (Q9BQF6 706-1050 limits assumed): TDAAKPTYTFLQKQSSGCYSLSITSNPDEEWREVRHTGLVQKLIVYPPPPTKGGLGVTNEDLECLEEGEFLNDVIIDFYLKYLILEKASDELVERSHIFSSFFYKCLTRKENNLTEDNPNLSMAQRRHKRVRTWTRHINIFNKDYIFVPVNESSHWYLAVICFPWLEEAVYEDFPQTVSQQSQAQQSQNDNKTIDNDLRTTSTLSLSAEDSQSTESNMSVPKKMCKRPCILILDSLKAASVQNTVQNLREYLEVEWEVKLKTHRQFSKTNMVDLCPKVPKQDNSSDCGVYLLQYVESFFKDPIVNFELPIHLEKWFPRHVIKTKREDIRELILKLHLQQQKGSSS
SENP8 confirm: confirmation of human SENP8 protease inhibitors. shares compounds with SENP7 block. Recombinant SENP8, Z-RLRGG-aminoluciferin luminescence, 60 min. inhibition, % at 12.5 µM. hit rate 40% among 6,200;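 active means mean inhibition across replicates above about 50%, limit read from the data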
SENP6 conf: human SENP6 inhibition, confirmed; hit rate 58% among 6,200; shares compounds with SENP7 block; AID 488915; recombinant SENP6, Z-RLRGG-aminoluciferin luminescence; inhibition, % at 12.5 µM
SENP7 conf: confirmation of human SENP7 protease inhibitors; AID 488917; recombinant SENP7, Z-RLRGG-aminoluciferin luminescence, 40 min; shares compounds with SENP7 block; inhibition, % at 12.5 µM; hit rate 69% among 6,200
Casp3 SENP sel: selectivity test for SENP inhibitors: human caspase-3 inhibition | inhibition, % at 12.5 µM | shares compounds with SENP7 block | hit rate 60% among 6,200 | purified caspase-3, Z-DEVD-aminoluciferin luminescence, 60 min;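 active means mean inhibition above about 50%, limit read from the data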;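 further: plate controls were enzyme with DMSO for no effect and wells without caspase-3 for full effect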
SENP luc ctr: luminescence interference (SENP counter-screen); inhibition, % at 12.5 µM; Pre-incubated SENP8/Z-RLRGG-aminoluciferin, luciferase luminescence interference; shares compounds with SENP7 block; hit rate 39% among 6,200;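 active means mean inhibition above about 50% when retested at one dose, limit read from the data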;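 further: plate controls were DMSO wells with completed reaction for no effect and substrate without enzyme for full effect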
* = called active by the depositor; · = no result shown. In the library only some 3% were active in any assay of this set; here they are far more common.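 How the source made its calls, unless noted: active means mean inhibition above about 50% in the one-dose retest (limit read from the data); inactive means the rest.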

SMILES	SENP8 block-1	Apaf1 inhib	SENP6 block	UBC13 polyUb	SENP8 block-2	SENP7 block	SENP8 confirm	SENP6 conf	SENP7 conf	Casp3 SENP sel	SENP luc ctr
CC(=O)Nc1ccc(NC(=O)Oc2ccccc2)cc1	-1	-14	-12	2	-49	5	·	·	·	·	·
CC(C)[C@H](CO)N(Cc1cccc(F)c1)c1nc(Nc2cccc(Cl)c2)c2ncn(C(C)C)c2n1	-1	15	-5	-3	-177	7	·	·	·	·	·
Clc1ccc(/C=C/c2nc3ccccc3[nH]2)cc1	97*	14	98*	3	-266	100*	99*	100*	103*	98*	83*
Cn1c(=O)c2ccccc2n(Cc2ccccc2Cl)c1=O	-9	1	4	2	-2	-9	·	·	·	·	·
O=C(/C=C/c1ccco1)Nc1sc2c(c1C(=O)O)CCC2	84*	3	92*	-3	9	44	91*	90*	99*	94*	92*
CCCCCCCNC(=O)C1(CC2CC(c3cccc(Br)c3)=NO2)CCN(C(=O)C2(C)CC2)CC1 (centres undefined)	2	20	-4	20	12	1	·	·	·	·	·
COc1cc(OC)c2c(-c3ccccc3)cc(=O)oc2c1C(CC(=O)N1CCOCC1)c1ccc2c(c1)OCO2 (centres undefined)	-6	18	-16	3	-50	2	·	·	·	·	·
CC(=O)Oc1cccc(/C=C2\C=C(c3ccc(C)cc3)OC2=O)c1	-12	-9	3	-7	-63	-4	·	·	·	·	·
Cc1sc(NC(=O)c2ccco2)nc1-c1ccccc1	26	21	51*	2	-381	7	47	44	72*	33	61*
COc1ccccc1-c1oc2ccccc2c1C#CCCO	-12	13	-6	4	-481	-6	·	·	·	·	·
O=C(O)COc1ccccc1/C=N/NC(=O)CSc1nnc(SCc2ccc(Cl)cc2)s1	45	-4	66*	-10	26	9	36	49	67*	19	3
Cc1csc(NC(=O)c2oc3ccccc3c2C)n1	17	10	42	10	-74	46	·	·	·	·	·
O=C(Nc1ccc(Cl)cc1Cl)c1cc2ccccc2o1	-15	4	27	-3	6	59*	14	10	4	4	-5
Nc1ccccc1C#Cc1ccccc1	57*	5	67*	0	-459	66*	49	76*	91*	59*	63*
O=C(O)CSc1nc2c(cnn2-c2ccccc2)c(=O)n1-c1ccc(Br)cc1	41	5	56*	7	19	3	40	37	24	10	60*
CCOc1ccccc1Nc1nc(-c2sc(NC(=O)c3cccc(Cl)c3)nc2C)cs1	68*	-4	84*	0	-95	77*	-19	-10	-4	15	8
CC(=O)CSc1nc2ccccc2o1	-11	2	1	-4	26	-11	·	·	·	·	·
O=S1(=O)N[C@H](c2ccccc2)C[C@H](c2ccc(C(F)(F)F)cc2)O1	-18	24	-27	1	15	-11	·	·	·	·	·
CCN1CCN(S(=O)(=O)c2ccc(C(=O)Nc3sc4c(c3C(N)=O)CCN(CC)C4)cc2)CC1	8	-13	-4	-20	-120	0	·	·	·	·	·
COc1ccccc1NC(=O)C(=O)Nc1ccc2c(c1)N(C(=O)C1CC1)CCC2	-19	31	-8	3	6	56*	-8	-6	-9	5	1
Cc1csc(NC(=O)c2cc3c(s2)CCCCC3)n1	94*	19	92*	19	-57	98*	96*	97*	101*	92*	89*
Nc1ccc2c(c1)CC(=O)c1ccccc1S2	1	9	-7	5	23	-7	·	·	·	·	·
O=C(Nc1ccc(Cl)cc1C(F)(F)F)C(Sc1nnc(-c2cccs2)o1)c1ccccc1 (centres undefined)	17	11	46	2	11	10	·	·	·	·	·
O=C(N=Nc1c(O)[nH]c2ccccc12)c1ccco1	24	6	60*	-35	20	62*	49	46	83*	80*	33
Cc1ccc(CCN2CC(C(=O)NCc3ccc4c(c3)OCO4)CC2=O)cc1 (centres undefined)	2	-23	67*	10	22	0	10	4	2	2	5
SMILES	SENP8 block-1	Apaf1 inhib	SENP6 block	UBC13 polyUb	SENP8 block-2	SENP7 block	SENP8 confirm	SENP6 conf	SENP7 conf	Casp3 SENP sel	SENP luc ctr
O=C(O)c1ccccc1NN=Cc1ccccc1	·	·	·	·	2	·	·	·	·	·	·
O=C(N/N=C/c1cccs1)c1[nH]ncc1Br	50	5	76*	-6	9	76*	61*	58*	86*	90*	68*
O=C(c1ccccc1)c1cnc(Nc2ccccc2Cl)s1	49	18	75*	25	-276	54*	73*	76*	87*	47	53*
O=C(N/N=C/c1ccncc1)c1ccccn1	-9	3	15	4	11	7	·	·	·	·	·
Cc1noc(C)c1C(=O)OCC(=O)Nc1ccc(N2CCOCC2)cc1	-9	4	-7	-10	20	-10	·	·	·	·	·
CC(OC(=O)C1=COCCO1)C(=O)Nc1ncc(Cl)cc1Cl (centres undefined)	4	-7	6	-3	21	1	·	·	·	·	·
O=C(Nc1cccnc1)c1cc2c(ccc3ccccc32)o1	61*	15	67*	-5	-18	82*	11	56*	56*	62*	6
Cc1ccc(NC(=O)c2ccc3c(c2)OCCO3)nc1	26	4	56*	-11	4	54*	48	46	81*	81*	60*
O=C(Nc1ccc(F)c(Cl)c1)c1nsc(Cl)c1Cl	91*	-16	93*	9	15	96*	53*	74*	87*	80*	27
O=C(COC(=O)c1ccccc1)c1ccc(Br)cc1	83*	-10	86*	7	8	2	6	64*	87*	63*	38
COc1ccccc1C(CNC(=O)C(CCSC)NC(=O)c1ccccc1Cl)N1CCCC1 (centres undefined)	·	·	·	·	-1	·	·	·	·	·	·
